Source: the EternaBench riboswitch data

Test system: MS2 coat protein
Assay: apparent Kd, MS2 coat protein; higher = weaker binding; RNA-MaP array; FMN 200 µM where present
Procedure, shortened: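 Designs on Illumina sequencing-chip clusters, transcribed by stalled E. coli RNA polymerase, were exposed to SNAP-549-labelled MS2 coat protein in doubling steps from 0.7 or 1.5 nM up to 3 µM, without and then with constant ligand. The buffer held 100 mM Tris-HCl pH 7.5, 80 mM KCl, 4 mM MgCl2, BSA, DTT, yeast tRNA and Tween-20. Apparent Kd values are medians of filtered per-cluster binding-curve fits to green signal normalised to red-channel RNA signal and control-cluster median Fmax.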

[1] = designed as: ON switch for flavin mononucleotide, no ligand
[2] = ligand present: flavin mononucleotide, designed as: ON switch for flavin mononucleotide
[3] = designed as: OFF switch for flavin mononucleotide, no ligand
[4] = ligand present: flavin mononucleotide, designed as: OFF switch for flavin mononucleotide

Row | Sequence | apparent Kd [1] [nM] | apparent Kd [2] [nM] | apparent Kd [3] [nM] | apparent Kd [4] [nM]
1 | UGGUACAUCGGAGGAUAUCGUGUGUAAACAUGAGGAUCACCCAUGUCAUACGAGAGUAUGUAGAUCGAGAAGGCCGAUGUACCU | 16.7 | 16.2 |  | 
2 | UGGUACAUCGGAGGAUAUCGUGUGUAAACAUGAGGAUCACCCAUGUCGUACGAGAGUACGUAGAUCGAGAAGGCCGAUGUACCU | 17.2 | 14.7 |  | 
3 | UGGUACAUGGGAGGAUAUCCUCAAGACAUGAGGAUCACCCAUGUAAAUUAUAAGCCGAAAGGCAUGGAGAAGGCCCAUGUACCU | 96.3 | 20.2 |  | 
4 | UGGUACAUGGGAGGAUAUCCUCACAUGAGGAUCACCCAUGUAAAGAAUUAUAAGCCGAAAGGCAUGGAGAAGGCCCAUGUACCU | 87.6 | 16.2 |  | 
5 | UGGUACUAGGCAGGAUAUGGGAAGAUACAUGAGGAUCACCCAUGUUUAAGAAUGCCGAGAGGCAACUAGAAGGCCCUAGUACCU | 719 | 620 |  | 
6 | UGGUACUAGGGAGGAUAUGCGAAGAUACAUGAGGAUCACCCAUGUUUAAGAAUGCCGAGAGGCAACUAGAAGGCCCUAGUACCU | 8.5 | 5.38 |  | 
7 | UGGUACUAGGGAGGAUAUGGGAAGAUACAUGAGGAUCACCCAUGUUUAAGAAUGCCGAGAGGCAACUAGAAGGCCCUAGUACGU | 434 | 19.6 |  | 
8 | UGGUACUAGGGAGGAUAUGGGAAGAUACAUGAGGAUCACCCAUGUUUAAGAAUGCCGAGAGGCAACUAGAAGGCCCUUGUACCU | 444 | 19.3 |  | 
9 | UGGUACUAGGGAGGAUAUGGGAAGAUACAUGAGGAUCACCCAUGUUUAAGAAUGCUGAGAGGCAACUAGAAGGCCCUAGUACCU | 439 | 20.9 |  | 
10 | UGGUACUAGGGAGGAUAUGGGAAGAUACAUGAGGAUCACCCAUGUUUAAGCAUGCCGAGAGGCAACUAGAAGGCCCUAGUACCU | 357 | 18 |  | 
11 | UGGUACUUGGGAGGAUAUGGGAAGAUACAUGAGGAUCACCCAUGUUUAAGAAUGCCGAGAGGCAACUAGAAGGCCCUAGUACCU | 493 | 20 |  | 
12 | UGGUAUUAGGGAGGAUAUGGGAAGAUACAUGAGGAUCACCCAUGUUUAAGAAUGCCGAGAGGCAACUAGAAGGCCCUAGUACCU | 500 | 20.3 |  | 
13 | UGGUGUGAGCUAUCACAUGACUGGGAGGAUAUGACAUGAGGAUCACCCAUGUGGGAUCUAAAUUGUCAGAAGGCUCGAUCUGGG |  |  | 750 | 208
14 | UGGUUGUGUGUUAGGAUAUGGUCUGGUGUUUCGGGCUAGAAGGGACAUGAGGAUCACCCAUGUGGCUGGCGGGU |  |  | 127 | 126
15 | UGUAUACAGUCAGGAUAUCAUAGGUUGGUGCUUCUCCAGUGGUACAUGAGGAUCACCCAUGUUUAUGAGAAGGGACUAUUACCU |  |  | 7.82 | 15.1
16 | UGUAUGGACAGAGGAUAUACGGAUAGGAUCUACUAUCUUCCUUAAAUAACAUGAGGAUCACCCAUGUAGAAGGCUGUCCAUACU |  |  | 19 | 74.7
17 | UGUCAAGCAGGAUAUGCACGUAAUAACAUGAGGAUCACCCAUGUGACCGAUUUAUAUUUUGCAGAAGGGCUUGUUU |  |  | 79.7 | 78.2
18 | UGUCCAUAGCAGAAGGACAUGAAUAAAUAUGAAAACAUGAGGAUCACCCAUGUAGGAUAUGCUAUGGACUAAGAGCGAAAGCUC |  |  | 7.68 | 49.3
19 | UGUCCGGUCAUAGGAUAUGACAUGAGGAUCACCCAUGUCUGCUUGGCUUGACCGUUGAUCCAUUGUCAGAAGGGUGCCGUUACA |  |  | 43.2 | 63.1
20 | UGUCGGAGCAGAGGAUAUACAUGAGGAUCACCCAUGUAAAUGAAAGAUAGCUCGAAACGAGCAAAGUAGAAGGCUGCUCCGACA |  |  | 14.9 | 24.7
21 | UGUCGGAGCAGAGGAUAUACAUGAGGAUCACCCAUGUAAAUGGAAUAAGCCUGGAAACAGGCAAUGUAGAAGGCUGCUCCGACA |  |  | 69 | 628
22 | UGUCGGAGCAGAGGAUAUACAUGAGGAUCACCCAUGUAAGAAAGUGAAGCCUGGAAACAGGCAAUGUAGAAGGCUGCUCCGACA |  |  | 12.4 | 86.3
